Reference: ChEMBL document CHEMBL3112425, “Design, synthesis, and structure-activity relationship studies of a potent PACE4 inhibitor” (J Med Chem, 2014)
Peptide text beside a SMILES is read from it. * marks the point of attachment. X1 = N=C(N)NC/C=C/CN*

How the values were obtained:
[1] = system: Plasma; assay: Drug degradation in CD-1 mouse plasma at 0.5 ug/uL after 30 mins by MALDI-TOF MS analysis; type: ADME, cell-free; settings: 0.5 h
Outline: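 For fragment mapping, 100 μg peptide was incubated in murine plasma at 37 °C. At each time point, plasma samples were quenched with 3% TFA. Proteins were precipitated with 2 volumes acetonitrile and centrifuged at 17 000g. Supernatants were analyzed by MALDI-TOF MS for C-terminally truncated fragments.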

[2] = system: LNCaP; assay: Cytotoxicity against human LNCAP cells after 72 hrs by MTT assay; type: functional, cell-based
Outline: (§1)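 Prostate cancer cells were kept in RPMI 1640 at 37 °C, 5% CO2, with 5% FBS for DU145 and 10% FBS for LNCaP and PC3. After 24 h, medium was changed and peptides added at various concentrations, up to 350 μM. Viability was read by MTT after 72 h treatment. IC50 from dose–response curves, triplicate, mean ± SEM.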

[3] = system: PC-3; assay: Cytotoxicity against human PC3 cells after 72 hrs by MTT assay; type: functional, cell-based; settings: PC-3, 72 h; outline: as §1
[4] = target: Furin (Homo sapiens, UniProt P09958); assay: Inhibition of human recombinant furin expressed in drosophila schneider 2 cells using pyroGlu-Arg-Thr-Lys-Arg-AMC as substrate after 1 hr
Outline: (§2)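 Human enzymes were expressed in Drosophila S2 cells and purified. Fluorogenic pyroGlu-RTKR-AMC was used at fixed concentration with varied inhibitor, 37 °C over 1 h. Buffers: furin, 100 mM Hepes pH 7.5, 1 mM CaCl2, 1 mM β-mercaptoethanol, 1.8 mg/mL BSA; PACE4 and PC7, 20 mM Bis-Tris pH 6.5, 1 mM CaCl2, 1.8 mg/mL BSA; PC2, same buffer at pH 5.7. Ki from IC50 (Cheng–Prusoff), or apparent Ki (Morrison) for tight binders. Triplicate, mean ± SD.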

[5] = target: T1, Proprotein convertase subtilisin/kexin type 7 (Homo sapiens, UniProt Q16549); assay: Inhibition of human PC7 expressed in drosophila schneider 2 cells using pyroGlu-Arg-Thr-Lys-Arg-AMC as substrate after 1 hr; outline: as §2
T1 sequence (Q16549 whole entry): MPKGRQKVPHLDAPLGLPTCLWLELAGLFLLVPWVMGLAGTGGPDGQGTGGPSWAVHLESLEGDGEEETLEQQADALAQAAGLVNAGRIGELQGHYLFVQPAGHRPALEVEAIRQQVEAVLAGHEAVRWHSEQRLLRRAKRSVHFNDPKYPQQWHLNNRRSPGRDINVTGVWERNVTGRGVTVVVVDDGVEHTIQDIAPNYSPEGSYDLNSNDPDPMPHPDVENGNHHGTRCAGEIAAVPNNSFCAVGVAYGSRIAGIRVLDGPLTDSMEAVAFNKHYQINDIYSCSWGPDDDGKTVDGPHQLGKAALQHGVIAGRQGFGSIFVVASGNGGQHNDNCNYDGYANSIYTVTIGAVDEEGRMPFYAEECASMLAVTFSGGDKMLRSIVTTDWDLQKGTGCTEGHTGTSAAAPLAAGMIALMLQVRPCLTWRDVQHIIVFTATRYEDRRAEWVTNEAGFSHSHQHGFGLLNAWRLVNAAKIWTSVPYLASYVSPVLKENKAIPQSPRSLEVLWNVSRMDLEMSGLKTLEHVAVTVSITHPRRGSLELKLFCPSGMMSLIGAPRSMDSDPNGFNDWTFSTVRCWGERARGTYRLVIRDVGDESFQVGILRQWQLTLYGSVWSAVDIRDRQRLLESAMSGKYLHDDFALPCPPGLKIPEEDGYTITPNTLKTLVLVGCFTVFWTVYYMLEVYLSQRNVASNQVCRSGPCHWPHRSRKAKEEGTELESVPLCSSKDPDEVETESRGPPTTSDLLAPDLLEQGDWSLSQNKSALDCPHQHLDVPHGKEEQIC

[6] = system: DU-145; assay: Cellular uptake in human DU145 cells after 1 hr by propidium iodide staining-based FACS analysis; type: ADME, cell-based; settings: du-145, 1 h
Outline: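 FITC-βAla-labelled peptides at 10 μM were given to DU145 cells for 1 h in serum-free RPMI. Cells were collected, then washed twice with 0.05% trypsin (5 min, 37 °C) to strip membrane-bound peptide. Propidium iodide (10 μg/mL, 2 min) excluded damaged cells. FACS read 10 000 events/sample as geometric mean fluorescence, against untreated-cell autofluorescence.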

[7] = system: DU-145; assay: Cytotoxicity against human DU145 cells after 72 hrs by MTT assay; type: functional, cell-based; settings: DU-145, 72 h; outline: as §1
[8] = target: T2, Proprotein convertase subtilisin/kexin type 6 (Homo sapiens, UniProt P29122); assay: Inhibition of human recombinant PACE4 expressed in drosophila schneider 2 cells using pyroGlu-Arg-Thr-Lys-Arg-AMC as substrate after 1 hr; outline: as §2
T2 sequence (P29122 whole entry): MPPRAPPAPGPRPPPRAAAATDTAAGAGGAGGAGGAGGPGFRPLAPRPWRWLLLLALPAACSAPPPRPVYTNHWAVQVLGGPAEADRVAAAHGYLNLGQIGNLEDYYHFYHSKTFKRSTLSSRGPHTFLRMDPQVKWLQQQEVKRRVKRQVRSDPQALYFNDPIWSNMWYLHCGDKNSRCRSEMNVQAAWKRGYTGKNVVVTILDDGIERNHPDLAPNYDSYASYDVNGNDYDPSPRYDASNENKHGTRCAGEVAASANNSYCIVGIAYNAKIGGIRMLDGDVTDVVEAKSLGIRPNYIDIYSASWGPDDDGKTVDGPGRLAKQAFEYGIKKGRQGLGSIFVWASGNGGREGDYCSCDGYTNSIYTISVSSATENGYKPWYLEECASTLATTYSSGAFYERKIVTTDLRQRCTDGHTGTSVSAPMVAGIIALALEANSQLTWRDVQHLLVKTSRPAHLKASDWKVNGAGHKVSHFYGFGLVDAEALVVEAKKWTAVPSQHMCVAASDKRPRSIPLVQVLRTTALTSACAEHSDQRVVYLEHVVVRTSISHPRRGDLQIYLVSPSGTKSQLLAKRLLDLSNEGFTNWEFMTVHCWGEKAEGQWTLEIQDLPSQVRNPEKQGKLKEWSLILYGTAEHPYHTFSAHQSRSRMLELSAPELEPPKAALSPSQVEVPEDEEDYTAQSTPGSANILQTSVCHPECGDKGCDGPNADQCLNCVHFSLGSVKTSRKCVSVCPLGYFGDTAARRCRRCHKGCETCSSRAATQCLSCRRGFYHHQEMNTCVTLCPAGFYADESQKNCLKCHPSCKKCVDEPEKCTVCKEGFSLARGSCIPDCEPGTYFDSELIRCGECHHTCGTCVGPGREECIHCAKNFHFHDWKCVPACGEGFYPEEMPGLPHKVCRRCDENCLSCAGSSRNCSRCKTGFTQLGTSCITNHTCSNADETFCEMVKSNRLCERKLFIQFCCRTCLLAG

[9] = Half life in CD-1 mouse plasma at 0.5 ug/uL by RP-HPLC analysis; type: ADME, cell-free
Outline: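 Peptides at 0.5 μg/μL were incubated at 37 °C in heparinized plasma pooled from mixed-sex CD1 mice. At each time point the reaction was stopped with 1 M guanidinium-HCl, then acetonitrile, and proteins were spun out. Supernatant peptide AUC (RP-HPLC) was compared with non-incubated samples. Half-life came from a one-phase decay fit. Run ≥3 times, duplicate per time point.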

Sequence of Furin (P09958 whole entry): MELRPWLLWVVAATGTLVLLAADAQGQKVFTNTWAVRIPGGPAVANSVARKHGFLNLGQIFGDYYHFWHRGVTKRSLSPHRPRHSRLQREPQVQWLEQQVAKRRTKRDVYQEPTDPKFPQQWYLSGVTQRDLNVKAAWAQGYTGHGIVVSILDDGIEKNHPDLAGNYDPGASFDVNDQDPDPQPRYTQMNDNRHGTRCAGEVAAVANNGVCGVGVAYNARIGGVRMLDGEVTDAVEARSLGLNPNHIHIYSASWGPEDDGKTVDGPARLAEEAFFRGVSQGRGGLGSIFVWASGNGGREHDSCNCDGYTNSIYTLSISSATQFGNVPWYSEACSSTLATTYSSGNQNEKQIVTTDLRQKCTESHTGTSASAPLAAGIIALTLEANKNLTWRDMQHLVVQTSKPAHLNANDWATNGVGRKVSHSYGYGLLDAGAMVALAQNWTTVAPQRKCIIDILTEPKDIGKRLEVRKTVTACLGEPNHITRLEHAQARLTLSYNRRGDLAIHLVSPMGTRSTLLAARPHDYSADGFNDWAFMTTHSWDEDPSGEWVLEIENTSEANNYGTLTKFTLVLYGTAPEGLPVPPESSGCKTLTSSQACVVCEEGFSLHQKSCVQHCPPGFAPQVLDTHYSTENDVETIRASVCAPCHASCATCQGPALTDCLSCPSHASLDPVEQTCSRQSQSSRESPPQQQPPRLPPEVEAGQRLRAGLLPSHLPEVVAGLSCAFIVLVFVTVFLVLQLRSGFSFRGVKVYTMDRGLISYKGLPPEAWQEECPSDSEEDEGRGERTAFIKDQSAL

- Stability [1]: Unstable
- Ki [4]: 0.027 µM
- Ki [5]: 0.072 µM
- Drug uptake [6]: Active
- Ki [8]: 0.0053 µM
- half-life at 0.5 ug/uL [9]: 7.2 h
SMILES: CC(=O)N[C@@H](CC(C)C)C(=O)N[C@@H](CC(C)C)C(=O)N[C@@H](CC(C)C)C(=O)N[C@@H](CC(C)C)C(=O)N[C@@H](CCCNC(=N)N)C(=O)N[C@H](C(=O)N[C@@H](CCCCN)C(=O)NC/C=C/CNC(=N)N)C(C)C (Ac-LLLLRVK-X1)
- IC50 [2]: 70 µM
- IC50 [3]: 200 µM
- IC50 [7]: 90 µM
